Measurements collected from several papers.
Lines come from different studies, so protocols differ.
Effect on: metabolic stability
Species: human

For `CC1(CN)CCN(c2cnc3c(Sc4ccncc4Cl)n[nH]c3n2)CC1`, the scaled CLint was 34 mL/min/kg (liver microsomes).
`CCn1cnc2c([C@@](O)(CC)c3ccc(C(F)(F)F)nc3)n(C)nc2c1=O` has a microsomal CLint of less than 3 µL/min/mg (liver microsomes; 0.5 µM; pH 7.4).
With `CCOc1ccc(NC(C)=O)cc1` the microsomal CLint was 20.7 µL/min/mg (liver microsomes).
For `CC(C)C[C@H](NC(=O)[C@H](CCc1ccccc1)NC(=O)CN1CCOCC1)C(=O)N[C@@H](Cc1ccccc1)C(=O)N[C@@H](CC(C)C)C(=O)[C@@]1(C)CO1`, the scaled CLint was 931 mL/min/kg (liver microsomes; 2 µM; 1 h).
The microsomal CLint of `CCC(CC)COC(=O)[C@H](C)N[P@](=O)(OC[C@@H]1C[C@@H](O)[C@H](n2cnc3c(N)nc(F)nc32)O1)Oc1ccccc1` is reported as 1230 µL/min/mg (liver microsomes; 1 µM).
For `CC(C)C[C@H](NC(=O)[C@@H]1COCCCCCC(=O)NCC(=O)N2CCC[C@H]2C(=O)N1)C(=O)[C@@]1(C)CO1`, the scaled CLint was 22.5 mL/min/kg (liver microsomes; 2 µM; 1 h).
For `O=c1ccc2cc(O)ccc2o1`, the microsomal CLint was 22 µL/min/mg (liver microsomes).
The scaled CLint of `CCN(CCN)c1ccc(Nc2cc(NC3CC3)n3ncc(C#N)c3n2)cc1-n1cnnc1` is reported as less than 6.9 mL/min/kg (hepatocytes; 1 µM; serum-free).
With `CCn1ccc2c([C@](O)(c3cnc(C(F)(F)F)c(Cl)c3)C3CC3)n(C)nc2c1=O` the microsomal CLint was less than 3 µL/min/mg (liver microsomes; 0.5 µM; pH 7.4).
The scaled CLint of `O=c1ccc2ccc(O)cc2o1` is reported as 939 mL/min/kg (liver microsomes).
The hepatocyte CLint of `CC[C@@](O)(c1cnc(C(F)(F)F)c(Cl)c1)c1c2ccn(C3CC3)c(=O)c2nn1C` is reported as 1.6 µL/min/10⁶ cells (hepatocytes; 0.5 µM; pH 7.4).
With `CCC(CC)COC(=O)[C@H](C)N[P@](=O)(OC[C@@H]1C[C@@H](O)[C@H](n2cnc3c(N)ncnc32)O1)Oc1ccccc1` the microsomal CLint was 2120 µL/min/mg (liver microsomes; 1 µM).
The microsomal CLint of `CC[N+]1(C)CCN(c2ccc(NC(=O)c3cccc(C)n3)cc2)CC1` is reported as less than 3 µL/min/mg (liver microsomes).
For `O=c1ccc2ccc(O)cc2o1`, the hepatocyte CLint was 56 µL/min/10⁶ cells (hepatocytes; 1 µM).
For `Cn1nc2c(=O)n(C3CC3)ncc2c1[C@](N)(c1ccc(C(F)(F)F)c(Cl)c1)C1CC1`, the hepatocyte CLint was less than 0.5 µL/min/10⁶ cells (hepatocytes; 0.5 µM; pH 7.4).
`C[C@]1(C(=O)[C@H](Cc2ccccc2)NC(=O)[C@@H]2COCCCCCC(=O)N3C[C@H](F)C[C@H]3C(=O)N2)CO1` has a scaled CLint of 93.1 mL/min/kg (liver microsomes; 2 µM; 1 h).
`Cc1ccc(Cn2cc(C(=O)NN)c(=O)c3cc(Oc4ccccc4)ccc32)cc1` gave a microsomal CLint of less than 11.6 µL/min/mg (liver microsomes; 1 µM).
The scaled CLint of `CC(C)C[C@H](NC(=O)[C@@H]1COCCCCCC(=O)N2CC(F)(F)C[C@H]2C(=O)N1)C(=O)[C@@]1(C)CO1` is reported as 57.6 mL/min/kg (liver microsomes; 2 µM; 1 h).
The microsomal CLint of `CCn1cc(C)c2c(C(O)c3ccc(Cl)c(F)c3)n(C)nc2c1=O` (stereo not shown) is reported as 23 µL/min/mg (liver microsomes; 0.5 µM; pH 7.4).
